SMILES strings stand for the structures. Activity calls are given as the source filed them. The calls are words filed in the database; no cut-off is given here.

Results on 2 compounds are retold here after ChEMBL document CHEMBL3414560, “Discovery of 4-(dihydropyridinon-3-yl)amino-5-methylthieno[2,3-d]pyrimidine derivatives as potent Mnk inhibitors: synthesis, structure-activity relationship analysis and biological evaluation” (Eur J Med Chem, 2015).

The subject of assay [1] is MV4-11. Kind of assay: Induction of apoptosis in human MV4-11 cells assessed as induction of PARP cleavage expression at 10 uM after 24 hrs by Western blotting method. In kind it is functional, cell-based. The essentials: (§1)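 MV-4-11 cells in RPMI-1640 with 10% FBS, exposed 24 h (DMSO diluent control); Western blot probing Mnk1, eIF4E, p-eIF4E Ser209, Bcl-2, Mcl-1, cyclin D1, PARP, cleaved PARP; β-actin as loading control; HRP-conjugated anti-mouse/anti-rabbit IgG secondaries.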

In assay [2] the test system is MV4-11. Kind of assay: Induction of apoptosis in human MV4-11 cells assessed as late apoptotic cells level at 10 uM after 24 hrs by FITC annexin-V/PI staining based flow cytometry (reference value: 5.4%). The class given is functional. In a few lines: (§2)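 MV-4-11 cells seeded at 8 × 10^4, overnight at 37 °C, 5% CO2, then treated 24 h (DMSO diluent control); pellets collected (300 × g, 5 min), stained with FITC annexin V/PI kit and analysed by flow cytometry within 1 h; apoptotic = annexin V+/PI− plus annexin V+/PI+ cells.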

For assay [3], the system named is MV4-11. Kind of assay: Reduction in cyclin D1 expression in human MV4-11 cells at 10 uM after 24 hrs by Western blotting method. The class given is functional, cell-based. The essentials:
(§3)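 MV-4-11 AML cells grown in RPMI-1640 with 10% FBS, treated 24 h at the stated concentration against a DMSO diluent control. Lysates probed by Western blot for cyclin D1, with β-actin as loading control and HRP-conjugated anti-mouse/anti-rabbit IgG secondaries.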

The test system of assay [4] is MV4-11. Kind of assay: Induction of apoptosis in human MV4-11 cells assessed as reduction in Mcl1 expression at 10 uM after 24 hrs by Western blotting method. The class given is functional, cell-based. In a few lines:
as §1
(In general: Immunoblotting shows a protein as a band on a membrane.)

In assay [5] the test system is MV4-11. Kind of assay: Induction of cell cycle arrest in human MV4-11 cells assessed as accumulation at subG1 phase at 10 uM after 24 hrs by FITC propidium iodide staining based flow cytometry (reference value: 7.7%). The class given is functional. A general note: In flow cytometry, cells or beads pass a laser one at a time.
The subject of assay [6] is MV4-11. Kind of assay: Growth inhibition of human MV4-11 cells after 72 hrs by resazurin assay. The class given is functional. As to conditions: MV4-11, 72 h. For orientation: The colour change of resazurin is a common sign of viable cells or microbes.
Assay [7] relates to MV4-11. Kind of assay: Induction of apoptosis in human MV4-11 cells assessed as early apoptotic cells level at 10 uM after 24 hrs by FITC annexin-V/PI staining based flow cytometry (reference value: 3.02%). In kind it is functional. The essentials: as §2
Assay [8] relates to MV4-11. Kind of assay: Induction of apoptosis in human MV4-11 cells assessed as viable cells level at 10 uM after 24 hrs by FITC annexin-V/PI staining based flow cytometry (reference value: 91.49%). The class given is functional. The essentials: as §2
Assay [9] concerns the target T1, MAP kinase-interacting serine/threonine-protein kinase 1 (Homo sapiens, UniProt Q9BUB5). To be noted: MV4-11, 10 uM.
Target sequence in this assay (Q9BUB5 whole entry, looked up): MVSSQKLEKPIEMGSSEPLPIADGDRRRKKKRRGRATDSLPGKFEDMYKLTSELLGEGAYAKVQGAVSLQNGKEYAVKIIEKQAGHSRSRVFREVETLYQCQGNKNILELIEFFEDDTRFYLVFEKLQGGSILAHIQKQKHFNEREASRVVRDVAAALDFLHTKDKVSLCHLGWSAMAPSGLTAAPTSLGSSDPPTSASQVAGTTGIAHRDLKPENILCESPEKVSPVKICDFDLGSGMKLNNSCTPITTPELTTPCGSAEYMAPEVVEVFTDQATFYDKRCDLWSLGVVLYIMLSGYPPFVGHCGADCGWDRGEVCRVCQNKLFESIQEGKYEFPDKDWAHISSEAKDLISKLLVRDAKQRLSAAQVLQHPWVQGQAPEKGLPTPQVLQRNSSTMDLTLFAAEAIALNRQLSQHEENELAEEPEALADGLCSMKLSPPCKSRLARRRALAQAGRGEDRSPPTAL
Assay [10] relates to MV4-11. Kind of assay: Induction of caspase-3/7 activation in human MV4-11 cells at 10 uM after 24 hrs. In kind it is functional, cell-based. In a few lines:
(§4)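 MV-4-11 cells treated 24 h, DMSO diluent as control; caspase-3/7 activity measured with Apo-ONE homogeneous caspase-3/7 kit per manufacturer, read on plate reader; expressed as relative activity.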

In assay [11] the test system is MV4-11. Kind of assay: Induction of cell cycle arrest in human MV4-11 cells assessed as accumulation at G1 phase at 10 uM after 24 hrs by FITC propidium iodide staining based flow cytometry (reference value: 58.1%). The class given is functional.
The test system of assay [12] is MV4-11. Kind of assay: Induction of apoptosis in human MV4-11 cells at 10 uM after 24 hrs by FITC annexin-V/PI staining based flow cytometry. The class given is functional. In a few lines:
as §2

In assay [13] the test system is MV4-11. Kind of assay: Induction of cell cycle arrest in human MV4-11 cells assessed as accumulation at G2/M phase at 10 uM after 24 hrs by FITC propidium iodide staining based flow cytometry (reference value: 17.5%). The class given is functional.
The test system of assay [14] is MV4-11. Kind of assay: Induction of cell cycle arrest in human MV4-11 cells assessed as accumulation at S phase at 10 uM after 24 hrs by FITC propidium iodide staining based flow cytometry (reference value: 16.7%). The class given is functional.
Assay [15] has as its system MV4-11. Kind of assay: Induction of apoptosis in human MV4-11 cells assessed as necrotic cells level at 10 uM after 24 hrs by FITC annexin-V/PI staining based flow cytometry (reference value: 0.1%). The class given is functional. The essentials: as §2
Assay [16] deals with MV4-11. Kind of assay: Induction of apoptosis in human MV4-11 cells assessed as early apoptotic cells level at 20 uM after 24 hrs by FITC annexin-V/PI staining based flow cytometry (reference value: 3.02%). The class given is functional. The essentials:
as §2

In assay [17] the target is Serine/threonine-protein kinase mTOR (Homo sapiens) (UniProt P42345). Kind of assay: Inhibition of mTOR (unknown origin) assessed as reduction in kinase activity at 10 uM using ATP.
The subject of assay [18] is MV4-11. Kind of assay: Effect on total eIF4E protein level in human MV4-11 cells at 20 uM after 24 hrs by Western blotting method. The class given is functional, cell-based. In a few lines:
as §1

Assay [19] concerns the target Receptor-type tyrosine-protein kinase FLT3 (Homo sapiens) (UniProt P36888). Kind of assay: Inhibition of FLT3 (unknown origin) assessed as reduction in kinase activity at 10 uM using ATP.
For assay [20], the system named is MV4-11. Kind of assay: Induction of cell cycle arrest in human MV4-11 cells assessed as accumulation at subG1 phase at 20 uM after 24 hrs by FITC propidium iodide staining based flow cytometry (reference value: 7.7%). In kind it is functional.
Assay [21] has as its target Mitogen-activated protein kinase 1 (Homo sapiens) (UniProt P28482). Kind of assay: Inhibition of MAPK1 (unknown origin) assessed as reduction in kinase activity at 10 uM using ATP.
The target in assay [22] is T1, MAP kinase-interacting serine/threonine-protein kinase 1. Kind of assay: Inhibition of Mnk1 in human MV4-11 cells assessed as reduction in eIF4E Ser209 phosphorylation at 20 uM after 24 hrs by Western blotting method. The class given is cell-based. The essentials:
as §1
Target sequence in this assay (Q9BUB5 whole entry, looked up): as above

Assay [23] concerns the target RAC-alpha serine/threonine-protein kinase (Homo sapiens) (UniProt P31749). Kind of assay: Inhibition of PKBalpha (unknown origin) assessed as reduction in kinase activity at 10 uM using ATP.
For assay [24], the system named is MV4-11. Kind of assay: Induction of apoptosis in human MV4-11 cells at 20 uM after 24 hrs by FITC annexin-V/PI staining based flow cytometry. In kind it is functional. The essentials:
as §2

In assay [25] the target is MAP kinase-interacting serine/threonine-protein kinase 2 (Homo sapiens, UniProt Q9HBH9). Kind of assay: Inhibition of Mnk2 (unknown origin) pre-incubated for 10 mins before eIF4E peptide substrate addition by ADP-Glo kinase assay.
Assay [26] deals with MV4-11. Kind of assay: Induction of cell cycle arrest in human MV4-11 cells assessed as accumulation at G1 phase at 20 uM after 24 hrs by FITC propidium iodide staining based flow cytometry (reference value: 58.1%). The class given is functional.
Assay [27] addresses Serine/threonine-protein kinase pim-1 (Homo sapiens) (UniProt P11309). Kind of assay: Inhibition of PIM1 (unknown origin) assessed as reduction in kinase activity at 10 uM using ATP.
The species named for a further assay is Homo sapiens. Kind of assay: Inhibition of PI3K (unknown origin) assessed as reduction in kinase activity at 10 uM using ATP.
Assay [28] has as its system MV4-11. Kind of assay: Induction of cell cycle arrest in human MV4-11 cells assessed as accumulation at S phase at 20 uM after 24 hrs by FITC propidium iodide staining based flow cytometry (reference value: 16.7%). The class given is functional.
Assay [29] concerns MV4-11. Kind of assay: Induction of caspase-3/7 activation in human MV4-11 cells at 20 uM after 24 hrs. The class given is functional, cell-based. The essentials:
as §4

Assay [30] has as its system MV4-11. Kind of assay: Induction of apoptosis in human MV4-11 cells assessed as viable cells level at 20 uM after 24 hrs by FITC annexin-V/PI staining based flow cytometry (reference value: 91.49%). The class given is functional. In a few lines: as §2
The target in assay [31] is T1, MAP kinase-interacting serine/threonine-protein kinase 1. Kind of assay: Inhibition of Mnk1 (unknown origin) pre-incubated for 10 mins before eIF4E peptide substrate addition by ADP-Glo kinase assay.
Target sequence in this assay (Q9BUB5 whole entry): as the sequence (Q9BUB5 whole entry, looked up) above
For assay [32], the system named is MV4-11. Kind of assay: Induction of apoptosis in human MV4-11 cells assessed as late apoptotic cells level at 20 uM after 24 hrs by FITC annexin-V/PI staining based flow cytometry (reference value: 5.4%). The class given is functional. In a few lines: as §2
For assay [33], the system named is MV4-11. Kind of assay: Induction of apoptosis in human MV4-11 cells assessed as reduction in Mcl1 expression at 20 uM after 24 hrs by Western blotting method. In kind it is functional, cell-based. The essentials:
as §1

Assay [34] deals with MV4-11. Kind of assay: Induction of apoptosis in human MV4-11 cells assessed as necrotic cells level at 20 uM after 24 hrs by FITC annexin-V/PI staining based flow cytometry (reference value: 0.1%). In kind it is functional. In a few lines:
as §2

Assay [35] has as its target Mitogen-activated protein kinase 14 (Homo sapiens) (UniProt Q16539). Kind of assay: Inhibition of SAPK2a (unknown origin) assessed as reduction in kinase activity at 10 uM using ATP.
In assay [36] the target is CDK2/Cyclin A2 (Homo sapiens) (UniProt P24941+P20248). Kind of assay: Inhibition of CDK2/cyclinA (unknown origin) assessed as reduction in kinase activity at 10 uM using ATP. In kind it is protein-complex assay.
Assay [37] concerns MV4-11. Kind of assay: Reduction in cyclin D1 expression in human MV4-11 cells at 20 uM after 24 hrs by Western blotting method. The class given is functional, cell-based. In a few lines:
as §3

The test system of assay [38] is MV4-11. Kind of assay: Effect on total Mnk1 protein level in human MV4-11 cells at 20 uM after 24 hrs by Western blotting method. In kind it is functional, cell-based. The essentials:
as §1

Assay [39] has as its system MV4-11. Kind of assay: Induction of cell cycle arrest in human MV4-11 cells assessed as accumulation at G2/M phase at 20 uM after 24 hrs by FITC propidium iodide staining based flow cytometry (reference value: 17.5%). The class given is functional.
The target of assay [40] is CDK9/cyclin T1 (Homo sapiens) (UniProt O60563+P50750). Kind of assay: Inhibition of CDK9/cyclinT1 (unknown origin) assessed as reduction in kinase activity at 10 uM using ATP. In kind it is protein-complex assay.
The subject of assay [41] is MV4-11. Kind of assay: Induction of apoptosis in human MV4-11 cells assessed as induction of PARP cleavage expression at 20 uM after 24 hrs by Western blotting method. In kind it is functional, cell-based. In a few lines:
as §1

Chain of Mitogen-activated protein kinase 14 (Homo sapiens) (Q16539 whole entry): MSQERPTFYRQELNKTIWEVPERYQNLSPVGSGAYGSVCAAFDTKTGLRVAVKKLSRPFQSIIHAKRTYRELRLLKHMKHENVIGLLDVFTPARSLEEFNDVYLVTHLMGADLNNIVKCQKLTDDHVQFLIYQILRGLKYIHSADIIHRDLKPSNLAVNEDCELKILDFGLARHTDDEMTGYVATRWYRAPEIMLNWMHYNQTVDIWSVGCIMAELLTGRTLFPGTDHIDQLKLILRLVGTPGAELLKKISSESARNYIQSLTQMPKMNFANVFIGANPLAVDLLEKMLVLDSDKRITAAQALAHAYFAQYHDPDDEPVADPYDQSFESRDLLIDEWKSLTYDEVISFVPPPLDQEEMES
Chain of MAP kinase-interacting serine/threonine-protein kinase 2 (Q9HBH9 whole entry): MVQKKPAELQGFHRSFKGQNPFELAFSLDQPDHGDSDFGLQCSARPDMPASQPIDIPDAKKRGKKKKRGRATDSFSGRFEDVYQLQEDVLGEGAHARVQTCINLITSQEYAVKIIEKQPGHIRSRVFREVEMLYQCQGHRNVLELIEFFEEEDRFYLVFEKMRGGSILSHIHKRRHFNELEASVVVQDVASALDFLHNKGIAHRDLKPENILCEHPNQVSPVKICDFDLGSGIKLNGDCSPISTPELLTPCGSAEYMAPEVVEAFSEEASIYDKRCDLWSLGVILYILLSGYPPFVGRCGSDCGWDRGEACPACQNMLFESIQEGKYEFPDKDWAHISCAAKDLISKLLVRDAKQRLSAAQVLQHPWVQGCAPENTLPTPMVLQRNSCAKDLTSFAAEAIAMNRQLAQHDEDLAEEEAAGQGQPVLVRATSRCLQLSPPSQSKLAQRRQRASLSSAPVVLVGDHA
Chain of RAC-alpha serine/threonine-protein kinase (Homo sapiens) (P31749 whole entry): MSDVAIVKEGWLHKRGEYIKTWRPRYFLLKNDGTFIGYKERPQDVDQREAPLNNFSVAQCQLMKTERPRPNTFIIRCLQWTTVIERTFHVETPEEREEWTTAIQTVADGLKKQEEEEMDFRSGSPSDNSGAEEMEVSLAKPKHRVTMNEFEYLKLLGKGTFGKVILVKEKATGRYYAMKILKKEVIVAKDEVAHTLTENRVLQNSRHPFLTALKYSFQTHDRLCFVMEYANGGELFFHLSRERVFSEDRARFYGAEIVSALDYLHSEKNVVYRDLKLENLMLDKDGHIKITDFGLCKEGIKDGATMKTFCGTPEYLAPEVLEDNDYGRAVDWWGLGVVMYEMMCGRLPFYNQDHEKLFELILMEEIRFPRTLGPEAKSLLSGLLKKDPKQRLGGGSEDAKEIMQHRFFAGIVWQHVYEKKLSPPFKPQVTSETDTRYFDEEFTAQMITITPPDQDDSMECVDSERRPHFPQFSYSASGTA
Chain of Serine/threonine-protein kinase pim-1 (Homo sapiens) (P11309 whole entry, looked up): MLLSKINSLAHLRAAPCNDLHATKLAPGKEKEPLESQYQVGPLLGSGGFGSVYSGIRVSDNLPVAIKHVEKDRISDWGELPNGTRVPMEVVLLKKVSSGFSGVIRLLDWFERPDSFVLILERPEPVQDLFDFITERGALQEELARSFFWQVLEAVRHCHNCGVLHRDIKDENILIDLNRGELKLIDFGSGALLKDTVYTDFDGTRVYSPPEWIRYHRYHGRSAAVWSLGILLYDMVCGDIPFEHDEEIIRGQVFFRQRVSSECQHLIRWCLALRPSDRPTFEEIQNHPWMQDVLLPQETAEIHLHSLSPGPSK
Chain of Receptor-type tyrosine-protein kinase FLT3 (Homo sapiens) (P36888 whole entry): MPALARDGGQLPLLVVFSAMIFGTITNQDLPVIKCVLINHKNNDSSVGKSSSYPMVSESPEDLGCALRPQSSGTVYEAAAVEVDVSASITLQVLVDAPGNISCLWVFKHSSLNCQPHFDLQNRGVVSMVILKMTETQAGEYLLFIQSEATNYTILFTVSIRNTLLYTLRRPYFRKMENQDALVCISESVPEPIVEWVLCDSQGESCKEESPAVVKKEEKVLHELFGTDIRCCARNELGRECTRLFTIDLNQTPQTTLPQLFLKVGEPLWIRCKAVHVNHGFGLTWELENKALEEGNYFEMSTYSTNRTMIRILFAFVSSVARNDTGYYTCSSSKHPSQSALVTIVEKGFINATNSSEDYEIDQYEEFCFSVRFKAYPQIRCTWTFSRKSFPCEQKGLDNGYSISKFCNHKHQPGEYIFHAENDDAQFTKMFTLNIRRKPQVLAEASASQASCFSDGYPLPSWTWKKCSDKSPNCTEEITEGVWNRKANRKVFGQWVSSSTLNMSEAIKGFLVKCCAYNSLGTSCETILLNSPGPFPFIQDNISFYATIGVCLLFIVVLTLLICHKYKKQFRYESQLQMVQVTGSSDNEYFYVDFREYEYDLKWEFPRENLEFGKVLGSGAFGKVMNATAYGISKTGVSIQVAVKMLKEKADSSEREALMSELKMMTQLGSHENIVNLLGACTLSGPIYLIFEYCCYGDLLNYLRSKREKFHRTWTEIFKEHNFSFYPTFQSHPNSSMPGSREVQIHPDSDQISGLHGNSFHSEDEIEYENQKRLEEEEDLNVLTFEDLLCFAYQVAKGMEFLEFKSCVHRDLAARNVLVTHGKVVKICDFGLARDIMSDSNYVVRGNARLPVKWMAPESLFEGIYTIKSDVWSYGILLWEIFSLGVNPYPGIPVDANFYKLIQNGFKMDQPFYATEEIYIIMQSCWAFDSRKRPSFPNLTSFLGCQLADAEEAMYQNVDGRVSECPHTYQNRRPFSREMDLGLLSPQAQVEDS
Chain of Mitogen-activated protein kinase 1 (Homo sapiens) (P28482 whole entry): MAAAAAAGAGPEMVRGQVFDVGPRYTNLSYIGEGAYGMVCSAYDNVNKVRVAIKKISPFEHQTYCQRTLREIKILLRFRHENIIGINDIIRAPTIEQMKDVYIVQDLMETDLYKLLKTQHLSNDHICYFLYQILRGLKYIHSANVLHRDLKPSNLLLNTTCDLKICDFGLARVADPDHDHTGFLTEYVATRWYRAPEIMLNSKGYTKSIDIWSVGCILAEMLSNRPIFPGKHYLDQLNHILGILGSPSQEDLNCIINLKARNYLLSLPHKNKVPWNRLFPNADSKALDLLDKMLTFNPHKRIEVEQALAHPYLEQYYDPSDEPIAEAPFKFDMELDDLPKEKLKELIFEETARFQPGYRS

By GI50 is commonly meant the concentration at which growth is held to half of that of the control. The low end stands for more potent growth inhibition, the high end for less potent growth inhibition. As usually defined, the inhibition is the change of the read-out against control, counted positive when it falls. On to `Nc1ncnc2[nH]nc(Nc3ccc(F)cc3)c12`, for which the outcome in the assay with MV4-11 [1], in the assay on MV4-11 [3] and in the assay with MV4-11 [4] was Active. In addition, the Activity in the assay with MV4-11 [2] is recorded as 12.52%; in the assay with MV4-11 [5], 9.4%; with MV4-11 [7] it was 9.16%; in the assay on MV4-11 [8], 78.01%; with MV4-11 [11] it was 72%; in the assay on MV4-11 [12], 13%. Moreover, the Activity in the assay on MV4-11 [13] was 8.4%; in the assay with MV4-11 [14], 10.2%; in the assay with MV4-11 [15] it was 0.3%. This compound showed a GI50 in the assay with MV4-11 [6] of 4.88 µM. For the same compound, in assay [9], the inhibition result was “Active”. Also, in the assay on MV4-11 [10], the outcome was inactive.

What is called Ki is a measure of affinity in units of concentration, obtained from inhibition or displacement. On to `COCCCNC(=O)c1sc2ncnc(Nc3cc(C)cn(C)c3=O)c2c1C`, for which the Activity amounted to 4.52% with MV4-11 [16]; 12.5% with MV4-11 [20]; 6% in the assay on MV4-11 [24]; 72.5% with MV4-11 [26]; 8.1% in the assay with MV4-11 [28]; 83.96% in the assay on MV4-11 [30]. Besides, the results for the Activity with MV4-11 [32], in the assay on MV4-11 [34] and with MV4-11 [39] were 11.4%, 0.1% and 6.9%, respectively. Also, the inhibition result (in assay [17]; in [21]; in assay [23]; in [27]; in the assay filed under Homo sapiens; in assay [35]) was “inactive” in each case. Further, the inhibition result in assay [36] and in assay [40] was “inactive” each time. In addition, the outcome with MV4-11 [18], in the assay on MV4-11 [29] and with MV4-11 [38] was inactive. In addition, the inhibition in [19] turned out to be 31%. Further, the inhibition entry in assay [22] is “Active”. Besides, the values for the Ki in assay [25] and in assay [31] were 2.63 µM and 5 µM, respectively. The same compound gave a GI50 in the assay with MV4-11 [6] of 5.73 µM. Besides, the result in the assay on MV4-11 [33], in the assay on MV4-11 [37] and in the assay with MV4-11 [41] was Active.
